Measurements reported in ChEMBL document CHEMBL4699489, “Optimized Opioid-Neurotensin Multitarget Peptides: From Design to Structure-Activity Relationship Studies” (J Med Chem, 2020).
Numbered stars: 1 amine (or outer) side, 2 acyl side, 3 side chain; on linkers, the order of the positions; unused ones are H or OH. Square brackets hold non-standard residues; d marks the D form. Peptide text beside a SMILES is read from it. X1 = O=C1[C@@H](N[*:1])Cc2ccccc2CN1CCC(=O)[*:2]; X2 = O=C([C@@H]1Cc2cc(O)ccc2CN1[*:1])[*:2]; Dmt = Cc1cc(O)cc(C)c1C[C@H](N)C(=O)O; mTyr = N[C@@H](Cc1cccc(O)c1)C(=O)O; Tle = CC(C)(C)[C@H](N)C(=O)O; β3hK = NCCCC[C@H](N)CC(=O)O

Experiments:
[1] = biological target: T1, Neurotensin receptor type 1 (Homo sapiens, UniProt P30989); assay: Agonist activity at human NTS1 expressed in HEK293 cells co-expressing Galphaq/RlucII/GFP10-Ggamma1/Gbeta1 assessed as increase in Gq activation incubated for 10 mins in presence of coelenterazine 400A by BRET assay relative to NT (8-13); type: cell-based
T1 sequence (P30989 whole entry): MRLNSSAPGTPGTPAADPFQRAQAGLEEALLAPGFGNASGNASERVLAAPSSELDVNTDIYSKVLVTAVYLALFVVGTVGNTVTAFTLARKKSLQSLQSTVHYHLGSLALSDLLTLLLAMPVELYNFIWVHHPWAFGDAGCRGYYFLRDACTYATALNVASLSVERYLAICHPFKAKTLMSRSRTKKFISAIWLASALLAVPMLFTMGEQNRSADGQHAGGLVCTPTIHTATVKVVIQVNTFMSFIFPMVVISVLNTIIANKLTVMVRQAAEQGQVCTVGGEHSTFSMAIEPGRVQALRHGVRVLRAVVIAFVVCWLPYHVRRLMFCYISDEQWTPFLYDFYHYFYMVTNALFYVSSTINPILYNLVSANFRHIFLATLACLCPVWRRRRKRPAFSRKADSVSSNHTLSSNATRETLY

[2] = biological target: Neurotensin receptor type 2 (Homo sapiens, UniProt O95665); assay: Displacement of [125I]-neurotensin from human recombinant NTS2 stably expressed in human 1321N1 cell membranes incubated for 60 mins by gamma counter method
Chain of Neurotensin receptor type 2 (O95665 whole entry): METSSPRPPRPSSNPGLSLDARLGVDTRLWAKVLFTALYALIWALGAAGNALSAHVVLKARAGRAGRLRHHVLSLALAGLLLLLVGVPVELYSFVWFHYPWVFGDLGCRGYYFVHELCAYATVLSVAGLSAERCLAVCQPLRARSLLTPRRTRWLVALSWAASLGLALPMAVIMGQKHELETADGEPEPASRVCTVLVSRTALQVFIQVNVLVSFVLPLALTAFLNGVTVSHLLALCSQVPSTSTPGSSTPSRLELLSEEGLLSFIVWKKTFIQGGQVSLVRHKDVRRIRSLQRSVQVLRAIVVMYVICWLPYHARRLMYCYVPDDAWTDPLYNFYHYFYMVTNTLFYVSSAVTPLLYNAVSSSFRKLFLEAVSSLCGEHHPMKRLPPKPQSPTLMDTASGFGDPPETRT

[3] = biological target: T1, Neurotensin receptor type 1; assay: Displacement of [125I]-neurotensin from human recombinant NTS1 stably expressed in CHO-K1 cell membranes incubated for 60 mins by gamma counter method
[4] = biological target: T2, Delta-type opioid receptor (Homo sapiens, UniProt P41143); assay: Agonist activity at human DOR stably expressed in CHO cell membranes assessed as stimulation of [35S]-GTPgammaS binding incubated for 1 hr by liquid scintillation counting assay; type: functional
T2 sequence (P41143 whole entry): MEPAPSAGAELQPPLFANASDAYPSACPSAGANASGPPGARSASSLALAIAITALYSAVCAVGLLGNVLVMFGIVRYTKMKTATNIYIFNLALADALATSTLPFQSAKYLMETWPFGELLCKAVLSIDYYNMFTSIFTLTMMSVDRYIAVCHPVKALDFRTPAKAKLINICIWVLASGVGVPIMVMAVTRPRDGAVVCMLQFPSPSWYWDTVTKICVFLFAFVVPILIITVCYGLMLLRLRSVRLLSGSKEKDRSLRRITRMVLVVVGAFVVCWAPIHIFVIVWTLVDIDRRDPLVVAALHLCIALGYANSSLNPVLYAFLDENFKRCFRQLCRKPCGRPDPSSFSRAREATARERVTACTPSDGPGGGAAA
Method in brief: (§1)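 Membranes from CHO cells stably expressing hMOR, hDOR or hKOR, prepared in 20 mM HEPES, 10 mM MgCl2, 100 mM NaCl, pH 7.4. Membranes (5–10 μg) incubated with 0.05 nM [35S]GTPγS, 10 μM GDP and graded peptide concentrations, 60 min at 25 °C. Nonspecific binding with 10 μM GTPγS, basal without ligand. GF/B filtration, scintillation counting. EC50 and Emax by nonlinear regression; Emax relative to DAMGO, DPDPE or U69,593. Duplicate, three independent experiments.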

[5] = biological target: T2, Delta-type opioid receptor; assay: Displacement of [3H]-Diprenorphine from recombinant human delta opioid receptor expressed in CHO cell membrane incubated for 60 mins by liquid scintillation counting method; type: cell membranes
Method in brief: (§2)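 Membranes from CHO-hMOR, -hDOR or -hKOR cells, homogenized and washed in 50 mM Tris-HCl pH 7.4. Membranes (15–20 μg) incubated with [3H]DAMGO (MOR), [3H]diprenorphine (DOR) or [3H]U69,593 (KOR) plus graded peptide, 60 min at 25 °C. Nonspecific binding with 1–10 μM of the unlabelled ligand. GF/C filtration, scintillation counting. Ki by Cheng–Prusoff. Duplicate, three independent experiments.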

[6] = biological target: T3, Mu-type opioid receptor (Homo sapiens, UniProt P35372); assay: Agonist activity at human MOR expressed in human U2OS cells assessed as increase in beta arrestin2 recruitment incubated for 90 mins by pathhunter beta-arrestin assay relative to DAMGO; type: cell-based; settings: filed as partial agonist
T3 sequence (P35372 whole entry): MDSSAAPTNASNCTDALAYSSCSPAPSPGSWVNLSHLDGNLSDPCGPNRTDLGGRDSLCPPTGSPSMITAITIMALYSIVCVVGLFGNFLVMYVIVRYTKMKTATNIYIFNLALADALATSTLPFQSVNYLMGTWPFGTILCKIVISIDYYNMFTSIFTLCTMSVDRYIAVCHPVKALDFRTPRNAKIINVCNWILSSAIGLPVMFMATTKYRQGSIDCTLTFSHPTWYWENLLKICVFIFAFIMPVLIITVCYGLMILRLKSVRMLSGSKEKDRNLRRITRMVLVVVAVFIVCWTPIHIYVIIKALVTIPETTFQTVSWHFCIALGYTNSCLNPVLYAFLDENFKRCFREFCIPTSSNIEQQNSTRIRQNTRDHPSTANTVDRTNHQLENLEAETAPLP
Method in brief: (§3)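 U2OS cells stably coexpressing hMOR and enzyme acceptor-tagged β-arrestin-2, seeded at 5000 cells/well and kept 24 h at 37 °C. Graded peptide concentrations in PBS added for 90 min at 37 °C, then detection mix for 60 min at room temperature. Chemiluminescence read-out. EC50 and Emax (relative to DAMGO) by nonlinear regression. Duplicate, three independent experiments.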

[7] = biological target: T3, Mu-type opioid receptor; assay: Agonist activity at human MOR expressed in CHO cell membranes assessed as stimulation of [35S]-GTPgammaS binding incubated for 1 hr by liquid scintillation counting assay relative to DAMGO; type: functional; settings: filed as agonist, time 60.0 min; method in brief: as §1
[8] = biological target: T3, Mu-type opioid receptor; assay: Agonist activity at human MOR stably expressed in CHO cell membranes assessed as stimulation of [35S]-GTPgammaS binding incubated for 1 hr by liquid scintillation counting assay; type: functional; method in brief: as §1
[9] = biological target: T4, Kappa-type opioid receptor (Homo sapiens, UniProt P41145); assay: Agonist activity at human KOR stably expressed in CHO cell membranes assessed as stimulation of [35S]-GTPgammaS binding incubated for 1 hr by liquid scintillation counting assay; type: functional; method in brief: as §1
T4 sequence (P41145 whole entry): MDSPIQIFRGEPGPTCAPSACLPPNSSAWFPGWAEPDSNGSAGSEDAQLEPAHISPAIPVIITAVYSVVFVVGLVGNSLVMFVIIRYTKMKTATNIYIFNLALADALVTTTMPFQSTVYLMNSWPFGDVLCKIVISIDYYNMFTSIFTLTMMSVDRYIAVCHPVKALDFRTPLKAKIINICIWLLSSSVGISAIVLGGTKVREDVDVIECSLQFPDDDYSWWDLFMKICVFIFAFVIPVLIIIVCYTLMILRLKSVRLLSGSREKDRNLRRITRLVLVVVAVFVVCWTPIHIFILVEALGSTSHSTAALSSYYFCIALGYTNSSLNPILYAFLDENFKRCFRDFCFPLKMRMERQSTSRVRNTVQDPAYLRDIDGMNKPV

[10] = biological target: T3, Mu-type opioid receptor; assay: Displacement of [3H]-DAMGO from recombinant human mu opioid receptor expressed in CHO cell membrane incubated for 60 mins by liquid scintillation counting method; type: cell membranes; method in brief: as §2
[11] = biological target: T2, Delta-type opioid receptor; assay: Agonist activity at human DOR stably expressed in CHO cell membranes assessed as stimulation of [35S]-GTPgammaS binding incubated for 1 hr by liquid scintillation counting assay relative to DPDPE; type: functional; settings: filed as agonist, time 60.0 min; method in brief: as §1
[12] = biological target: T3, Mu-type opioid receptor; assay: Agonist activity at human MOR expressed in human U2OS cells assessed as increase in beta arrestin2 recruitment incubated for 90 mins by pathhunter beta-arrestin assay; type: cell-based; method in brief: as §3
[13] = biological target: T4, Kappa-type opioid receptor; assay: Agonist activity at human KOR stably expressed in CHO cell membranes assessed as stimulation of [35S]-GTPgammaS binding incubated for 1 hr by liquid scintillation counting assay relative to U69593; type: functional; settings: time 60.0 min; method in brief: as §1
[14] = biological target: T3, Mu-type opioid receptor; assay: Potency index, ratio of PK20 Ki to test compound Ki for displacement of [3H]-DAMGO from recombinant human mu opioid receptor expressed in CHO cell membranes
[15] = biological target: T1, Neurotensin receptor type 1; assay: Agonist activity at human NTS1 expressed in HEK293 cells co-expressing Galphaq/RlucII/GFP10-Ggamma1/Gbeta1 assessed as increase in Galphaq activation incubated for 10 mins in presence of coelenterazine 400A by BRET assay; type: cell-based
[16] = biological target: T4, Kappa-type opioid receptor; assay: Displacement of [3H]-U69593 from recombinant human kappa opioid receptor expressed in CHO cell membrane incubated for 60 mins by liquid scintillation counting method; type: cell membranes; method in brief: as §2

Compound | Emax [1] | Ki [2] | Ki [3] | EC50 [4] | Ki [5] | Emax [6] | Emax [7] | EC50 [8] | EC50 [9] | Ki [10] | Emax [11] | EC50 [12] | Emax [13] | Ratio Ki [14] | EC50 [15] | Ki [16]
CC(C)C[C@H](NC(=O)[C@@H](NC(=O)[C@H](Cc1ccc(O)cc1)NC(=O)[C@@H]1CCCN1C(=O)[C@H](CCCNC(=N)N)NC(=O)[C@@H](N)CCCNC(=N)N)C(C)(C)C)C(=O)O | 97% | – | – | – | – | – | – | – | – | – | – | – | – | – | – | –
Cc1cc(O)cc(C)c1C[C@H](NC(=O)[C@@H]1CCCN1C(=O)[C@H](CCCNC(=N)N)NC(=O)C[C@@H](N)CCCNC(=N)N)C(=O)N[C@H](C(=O)N[C@@H](CC(C)C)C(=O)O)C(C)(C)C | – | 0.11 nM | 2.3 nM | – | – | – | – | – | – | – | – | – | – | – | – | –
Cc1cc(O)cc(C)c1C[C@H](NC(=O)[C@@H]1CCCN1C(=O)[C@H](CCCNC(=N)N)NC(=O)[C@@H](N)CCCNC(=N)N)C(=O)N[C@H](C(=O)N[C@@H](CC(C)C)C(=O)O)C(C)(C)C | – | 3 nM | 13.4 nM | – | – | – | – | – | – | – | – | – | – | – | – | –
CC(C)C[C@H](NC(=O)[C@@H](NC(=O)[C@H](Cc1cccc(O)c1)NC(=O)[C@@H]1CCCN1C(=O)[C@H](CCCNC(=N)N)NC(=O)[C@@H](N)CCCNC(=N)N)C(C)(C)C)C(=O)O | – | 24 nM | 93 nM | – | – | – | – | – | – | – | – | – | – | – | – | –
CC(C)C[C@H](NC(=O)[C@@H](NC(=O)[C@@H]1Cc2cc(O)ccc2CN1C(=O)[C@@H]1CCCN1C(=O)[C@H](CCCNC(=N)N)NC(=O)[C@@H](N)CCCNC(=N)N)C(C)(C)C)C(=O)O (H-RRP[X2][Tle]L-OH) | – | 132 nM | 6680 nM | – | – | – | – | – | – | – | – | – | – | – | – | –
Cc1cc(O)cc(C)c1C[C@H](N)C(=O)N[C@H](CCCNC(=N)N)C(=O)N[C@H]1Cc2ccccc2CN(CCC(=O)N[C@@H](CCCCN)C(=O)N[C@@H](CCCCN)C(=O)N2CCC[C@H]2C(=O)N[C@@H](Cc2ccc(O)cc2)C(=O)N[C@H](C(=O)N[C@@H](CC(C)C)C(=O)O)C(C)(C)C)C1=O (H-[Dmt][dR][X1]KKPY[Tle]L-OH) | 99% | 0.29 nM | 2.3 nM | 1320 nM | 213 nM | 67% | 99% | 64.6 nM | 1650 nM | 4.89 nM | 87% | 2460 nM | 31% | 2 | 0.26 nM | 201 nM
Cc1cc(O)cc(C)c1C[C@H](NC(=O)[C@@H]1CCCN1C(=O)[C@H](CCCCN)NC(=O)[C@H](CCCCN)NC(=O)CCN1Cc2ccccc2C[C@H](NC(=O)[C@@H](CCCNC(=N)N)NC(=O)[C@@H](N)Cc2c(C)cc(O)cc2C)C1=O)C(=O)N[C@H](C(=O)N[C@@H](CC(C)C)C(=O)O)C(C)(C)C (H-[Dmt][dR][X1]KKP[Dmt][Tle]L-OH) | 109% | 0.16 nM | 13 nM | 898 nM | 276 nM | 62% | 95% | 48.7 nM | 1570 nM | 7.15 nM | 60% | 1960 nM | 22% | 2 | 3.9 nM | 138 nM
Cc1cc(O)cc(C)c1C[C@H](N)C(=O)N[C@H](CCCNC(=N)N)C(=O)N[C@H]1Cc2ccccc2CN(CCC(=O)N[C@@H](CCCCN)C(=O)N[C@@H](CCCCN)C(=O)N2CCC[C@H]2C(=O)N2Cc3ccc(O)cc3C[C@H]2C(=O)N[C@H](C(=O)N[C@@H](CC(C)C)C(=O)O)C(C)(C)C)C1=O (H-[Dmt][dR][X1]KKP[X2][Tle]L-OH) | – | 75 nM | 6830 nM | 842 nM | 209 nM | 66% | 94% | 45.6 nM | 1560 nM | 6.24 nM | 91% | 2160 nM | 20% | 2 | – | 150 nM
Cc1cc(O)cc(C)c1C[C@H](N)C(=O)N[C@H](CCCNC(=N)N)C(=O)N[C@H]1Cc2ccccc2CN(CCC(=O)N[C@@H](CCCCN)C(=O)N[C@@H](CCCCN)C(=O)N2CCC[C@H]2C(=O)N[C@@H](Cc2cccc(O)c2)C(=O)N[C@H](C(=O)N[C@@H](CC(C)C)C(=O)O)C(C)(C)C)C1=O (H-[Dmt][dR][X1]KKP[mTyr][Tle]L-OH) | 90% | 0.5 nM | 59 nM | 452 nM | 200 nM | 66% | 87% | 27.4 nM | 401 nM | 3.99 nM | 90% | 1270 nM | 30% | 2 | 15 nM | 70.9 nM
Cc1cc(O)cc(C)c1C[C@H](N)C(=O)N[C@H](CCCNC(=N)N)C(=O)N[C@H]1Cc2ccccc2CN(CCC(=O)N[C@@H](CCCNC(=N)N)C(=O)N[C@@H](CCCNC(=N)N)C(=O)N2CCC[C@H]2C(=O)N[C@@H](Cc2ccc(O)cc2)C(=O)N[C@H](C(=O)N[C@@H](CC(C)C)C(=O)O)C(C)(C)C)C1=O (H-[Dmt][dR][X1]RRPY[Tle]L-OH) | 111% | 0.09 nM | 0.43 nM | 301 nM | 56.4 nM | 72% | 94% | 12.8 nM | 514 nM | 1.32 nM | 106% | 1330 nM | 34% | 2 | 0.24 nM | 78.6 nM
Cc1cc(O)cc(C)c1C[C@H](NC(=O)[C@@H]1CCCN1C(=O)[C@H](CCCNC(=N)N)NC(=O)[C@H](CCCNC(=N)N)NC(=O)CCN1Cc2ccccc2C[C@H](NC(=O)[C@@H](CCCNC(=N)N)NC(=O)[C@@H](N)Cc2c(C)cc(O)cc2C)C1=O)C(=O)N[C@H](C(=O)N[C@@H](CC(C)C)C(=O)O)C(C)(C)C (H-[Dmt][dR][X1]RRP[Dmt][Tle]L-OH) | 101% | 0.03 nM | 0.78 nM | 313 nM | 159 nM | 79% | 96% | 9.12 nM | 415 nM | 1.11 nM | 91% | 1140 nM | 37% | 2 | 1.3 nM | 102 nM
Cc1cc(O)cc(C)c1C[C@H](N)C(=O)N[C@H](CCCNC(=N)N)C(=O)N[C@H]1Cc2ccccc2CN(CCC(=O)N[C@@H](CCCNC(=N)N)C(=O)N[C@@H](CCCNC(=N)N)C(=O)N2CCC[C@H]2C(=O)N[C@@H](Cc2cccc(O)c2)C(=O)N[C@H](C(=O)N[C@@H](CC(C)C)C(=O)O)C(C)(C)C)C1=O (H-[Dmt][dR][X1]RRP[mTyr][Tle]L-OH) | 95% | 0.33 nM | 12.4 nM | 177 nM | 60.9 nM | 81% | 95% | 6.49 nM | 424 nM | 1.73 nM | 110% | 359 nM | 28% | 2 | 6.7 nM | 19.9 nM
Cc1cc(O)cc(C)c1C[C@H](NC(=O)[C@@H]1CCCN1C(=O)[C@H](CCCCN)NC(=O)C[C@H](CCCCN)NC(=O)CCN1Cc2ccccc2C[C@H](NC(=O)[C@@H](CCCNC(=N)N)NC(=O)[C@@H](N)Cc2c(C)cc(O)cc2C)C1=O)C(=O)N[C@H](C(=O)N[C@@H](CC(C)C)C(=O)O)C(C)(C)C (H-[Dmt][dR][X1][β3hK]KP[Dmt][Tle]L-OH) | 112% | 0.32 nM | 15 nM | 248 nM | 48.6 nM | 69% | 97% | 65.4 nM | 239 nM | 7.12 nM | 97% | 3040 nM | 36% | 2 | 1.8 nM | 208 nM
